Compound activity from PubChem BioAssay.
RGS4 inh – human RGS4 inhibition. AID 463165. actives 0.45% (n = 310,000). B-score at 10 µM. HEK293 M3R/RGS4 inducible, Fluo-4 calcium flux; stronger effect = higher value; triggered by carbachol at its EC20;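 active = B-score, a plate-corrected calcium signal, over three deviations above library mean, with baseline fluorescence within five deviations of library mean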;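 also: RGS4 expression induced by doxycycline in cells with stable M3 receptor; B-score is computed from the integrated fluorescence ratio over baseline after carbachol; higher B-score means a larger calcium signal and so more RGS4 inhibition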
MrgX1 ag – human MrgX1 receptor agonism, primary screen. Q96LB2. MrgX1-HEK293 cells, Fluo-4 calcium fluorescence, agonist mode; stronger effect = higher value. B-score at 10 µM. actives 0.44% (n = 310,000). AID 588627;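 active = calcium response B-score plate-corrected fluorescence ratio at least 3 library SD, with starting fluorescence B-score inside 5 SD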
Target sequence (Q96LB2 whole entry, looked up): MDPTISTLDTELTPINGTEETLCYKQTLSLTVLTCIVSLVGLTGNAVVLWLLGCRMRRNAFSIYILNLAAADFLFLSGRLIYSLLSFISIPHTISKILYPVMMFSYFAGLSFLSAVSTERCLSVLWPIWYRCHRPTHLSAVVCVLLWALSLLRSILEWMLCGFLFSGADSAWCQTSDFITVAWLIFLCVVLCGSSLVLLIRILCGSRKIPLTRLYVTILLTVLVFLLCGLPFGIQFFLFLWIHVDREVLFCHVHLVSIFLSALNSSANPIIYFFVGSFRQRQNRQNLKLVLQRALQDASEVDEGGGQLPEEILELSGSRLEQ
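System – MrgX1-expressing HEK293 cells · Incubation – cells plated overnight, dye loaded 0.5 h 37 °C, 0.5 h room temperature · Technique – kinetic Fluo-4 NW fluorescence of intracellular calcium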
MrgX1 antagonist – human MrgX1 receptor antagonism, primary screen | Q96LB2 | actives 1.3% (n = 310,000) | B-score at 10 µM | MRGX1-HEK293 calcium flux, Fluo-4, BAM8-22 antagonism; stronger effect = lower value;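 active = calcium-response B-score plate-corrected more than 3 library SD below zero, starting fluorescence within 5 deviations, no agonist response on first addition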;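 also: peak minus trough fluorescence over baseline after final BAM8-22 challenge near maximal dose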
MrgX1 allo act – human MrgX1 positive allosteric modulation, primary screen; AID 588675; actives 0.63% (n = 310,000); B-score at 10 µM; MrgX1-HEK293, Fluo-4 calcium flux, FDSS; stronger effect = higher value;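 active = plate-corrected calcium response at least 3 library SD above typical, normal starting fluorescence, not activating the receptor alone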;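 also: compound read alongside a low EC10 to EC30 dose of BAM8-22 agonist; peak minus trough fluorescence over baseline measured at the second addition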
RGS4 pot – RGS4 potentiation or activation; HEK293 M3R/inducible RGS4, carbachol calcium flux Fluo4; stronger effect = lower value; B-score at 10 µM; actives 0.92% (n = 310,000); AID 463111;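 active = B-score of the integrated calcium signal more than 4 SD below the library mean, with starting fluorescence not abnormally high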;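 also: negative B-score means reduced calcium response which marks RGS4 activation or potentiation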
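test system = M3R-expressing HEK293 line, RGS4 induced by doxycycline | probe or stimulus = carbachol at ECmax as muscarinic agonist stimulus | timing = dye loading 30 min 37 °C, buffer rest 30 min RT | signal = calcium dye Fluo4 fluorescence | evaluation = B score from integrated fluorescence ratio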
Numbers stand for hits. Rows were chosen to be rich in hits. Some 3.5% of all compounds tested hit in one or more screens of this group.

For Cc1nn(C)c(Oc2cccc(C(F)(F)F)c2)c1C=O the results were RGS4 inh inactive, MrgX1 ag inactive, MrgX1 antagonist -5.9, MrgX1 allo act inactive and RGS4 pot inactive.
`COc1ccc(S(=O)(=O)N2CCC3(CC2)OCCO3)cc1` gave RGS4 inh inactive, MrgX1 ag inactive, MrgX1 antagonist inactive, MrgX1 allo act inactive and RGS4 pot inactive.
For N=C1/C(=C/c2ccc(OCc3ccccc3)cc2)C(=O)N=C2SC(CC(=O)N3CCOCC3)=NN12 the results were RGS4 inh inactive, MrgX1 ag inactive, MrgX1 antagonist inactive, MrgX1 allo act 9.7 and RGS4 pot inactive.
For Cc1sc2nc(CSc3cccc(C(F)(F)F)c3)[nH]c(=O)c2c1C the results were RGS4 inh inactive, MrgX1 ag inactive, MrgX1 antagonist -5.1, MrgX1 allo act inactive and RGS4 pot inactive.
Screening Cc1ccc(C(=O)Nn2c(C)nc3ccccc3c2=O)cc1C returned RGS4 inh inactive, MrgX1 ag inactive, MrgX1 antagonist inactive, MrgX1 allo act inactive and RGS4 pot inactive.
Screening Cc1ccc(-n2c3nc(=O)[nH]c(=O)c-3cc3cc([N+](=O)[O-])ccc32)cc1 returned RGS4 inh inactive, MrgX1 ag 53, MrgX1 antagonist inactive, MrgX1 allo act inactive and RGS4 pot inactive.
`CC(C)Sc1ccccc1C(=O)Nc1ccc2c(c1)n(C)c(=O)n2C` gave RGS4 inh inactive, MrgX1 ag inactive, MrgX1 antagonist inactive, MrgX1 allo act inactive and RGS4 pot inactive.
CC(C)CCn1c(=O)c2sccc2n2c(CCCC(=O)N3CCN(c4ccccn4)CC3)nnc12 was read as RGS4 inh inactive, MrgX1 ag inactive, MrgX1 antagonist inactive, MrgX1 allo act inactive and RGS4 pot inactive.
Screening O=C1/C(=C/C=C/c2ccco2)SC(=S)N1NS(=O)(=O)c1ccccc1 returned MrgX1 ag inactive, MrgX1 antagonist inactive and MrgX1 allo act 7.9.
Screening O=S(=O)(c1ccccc1)N1N=C(c2ccc(O)cc2)CC1c1ccco1 (stereo not given) returned RGS4 inh inactive, MrgX1 ag inactive, MrgX1 antagonist inactive, MrgX1 allo act inactive and RGS4 pot inactive.
`Cc1ccc(CCNC(=O)c2nnn(-c3cccc(C)c3)c2N)cc1` gave RGS4 inh inactive, MrgX1 ag inactive, MrgX1 antagonist inactive, MrgX1 allo act inactive and RGS4 pot inactive.
For O=C(/C=C/c1cccc([N+](=O)[O-])c1)c1ccco1 the results were RGS4 inh inactive, MrgX1 ag 56, MrgX1 antagonist inactive, MrgX1 allo act inactive and RGS4 pot inactive.
For c1ccc(C(c2ccccc2)N2CCN(c3nc4ccccc4n4cnnc34)CC2)cc1 the results were RGS4 inh inactive, MrgX1 ag inactive, MrgX1 antagonist inactive, MrgX1 allo act inactive and RGS4 pot -7.2.
`COc1ccc(S(=O)(=O)N2CCCC2CNC(=O)C(=O)NC2CCCCCC2)cc1` (stereo not given) gave RGS4 inh inactive, MrgX1 ag inactive, MrgX1 antagonist inactive, MrgX1 allo act inactive and RGS4 pot inactive.
COc1ccc(C2SCC(=O)N2Cc2ccccc2)cc1 (stereo not given) was read as RGS4 inh inactive, MrgX1 ag inactive, MrgX1 antagonist inactive, MrgX1 allo act inactive and RGS4 pot inactive.
Screening CC(CN1CCCCC1)OC(=O)c1ccc2c(c1)OCO2 (stereo not given) returned RGS4 inh inactive, MrgX1 ag inactive, MrgX1 antagonist inactive, MrgX1 allo act inactive and RGS4 pot inactive.
For O=C(CCN1C(=O)/C(=C/C=C/c2ccccc2)SC1=S)Nc1nc2ccccc2s1 the results were RGS4 inh inactive, MrgX1 ag inactive, MrgX1 antagonist inactive, MrgX1 allo act inactive and RGS4 pot inactive.
For COc1ccccc1NC(=O)c1cc(Cl)ccc1NC(=O)c1ccco1 the results were RGS4 inh inactive, MrgX1 ag inactive, MrgX1 antagonist inactive, MrgX1 allo act inactive and RGS4 pot inactive.
